Several values for one entry are separate records, joined by “and”; a condition that tells them apart may be missing. Equal entries are not always repeated.
What was measured:
Format in all cases: toxicity, cell-based
HEK-293T = test: Multiplex assay against HEK293T; conditions: human, number of replicates 2
Summary of the method: (§1)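 On a CQ1 microscope at 37°C and 5% CO2, live cells were imaged after compound addition. They had been stained at seeding with Hoechst33342, BioTracker Green Microtubule Cytoskeleton Dye, MitoTracker Red and Annexin V Alexa Fluor 680. CellPathfinder machine-learning gating assigned cells to Hoechst high-intensity objects or normal cells, normal cells to healthy, pyknosed or fragmented nuclei, and pyknosed cells to mitotic or apoptotic. Tubulin, mitochondrial-mass and membrane-permeability phenotypes are per cents of healthy-nucleus cells.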

Fibroblast = test: Multiplex assay against human fibroblast; conditions: number of replicates 2; summary of the method: as §1
U2OS = test: Multiplex assay against U2OS; conditions: human, number of replicates 2; summary of the method: as §1
[1] = 12 h, 1 µM, compound concentration 1 uM
[2] = 12 h, 10 µM, compound concentration 10 uM
[3] = 24 h, 1 µM, compound concentration 1 uM
[4] = 24 h, 10 µM, compound concentration 10 uM
[5] = 48 h, 1 µM, compound concentration 1 uM
[6] = 48 h, 10 µM, compound concentration 10 uM

CS(=O)(=O)c1ccc(C(=O)Nc2ccc(F)c(COc3ccc(Br)cc3CNCCO)c2)c(Cl)c1.O=CO
Population Apoptotic (%) (HEK-293T; [1]): 55% and 59%
Population Healthy Nuclei (%) (HEK-293T; [1]): 78% and 76%
Population Mitotic Cells (%) (HEK-293T; [1]): 44% and 40%
Total Cell Count (HEK-293T; [1]): 571 and 534
Population Apoptotic (%) (HEK-293T; [2]): 71% and 70%
Population Healthy Nuclei (%) (HEK-293T; [2]): 84% and 78%
Population Mitotic Cells (%) (HEK-293T; [2]): 28% and 30%
Total Cell Count (HEK-293T; [2]): 446 and 461
Population Apoptotic (%) (HEK-293T; [3]): 57% and 61%
Population Healthy Nuclei (%) (HEK-293T; [3]): 79% and 77%
Population Mitotic Cells (%) (HEK-293T; [3]): 42% and 38%
Total Cell Count (HEK-293T; [3]): 845 and 808
Population Apoptotic (%) (HEK-293T; [4]): 72% and 81%
Population Healthy Nuclei (%) (HEK-293T; [4]): 75%
Population Mitotic Cells (%) (HEK-293T; [4]): 28% and 18%
Total Cell Count (HEK-293T; [4]): 456
Population Apoptotic (%) (HEK-293T; [5]): 30% and 39%
Population Healthy Nuclei (%) (HEK-293T; [5]): 79% and 83%
Population Mitotic Cells (%) (HEK-293T; [5]): 69% and 60%
Total Cell Count (HEK-293T; [5]): 2082 and 1679
Population Apoptotic (%) (HEK-293T; [6]): 82% and 80%
Population Healthy Nuclei (%) (HEK-293T; [6]): 75%
Population Mitotic Cells (%) (HEK-293T; [6]): 17% and 19%
Total Cell Count (HEK-293T; [6]): 675 and 612
Population Apoptotic (%) (Fibroblast; [1]): 41% and 39%
Population Healthy Nuclei (%) (Fibroblast; [1]): 69% and 66%
Population Mitotic Cells (%) (Fibroblast; [1]): 58% and 60%
Total Cell Count (Fibroblast; [1]): 178 and 232
Population Apoptotic (%) (Fibroblast; [2]): 50% and 51%
Population Healthy Nuclei (%) (Fibroblast; [2]): 49%
Population Mitotic Cells (%) (Fibroblast; [2]): 50% and 48%
Population Pyknosed Nuclei (%) (Fibroblast; [2]): 35% and 30%
Total Cell Count (Fibroblast; [2]): 220 and 252
Population Apoptotic (%) (Fibroblast; [3]): 63% and 46%
Population Healthy Nuclei (%) (Fibroblast; [3]): 68% and 56%
Population Mitotic Cells (%) (Fibroblast; [3]): 36% and 53%
Total Cell Count (Fibroblast; [3]): 202 and 243
Population Apoptotic (%) (Fibroblast; [4]): 68% and 73%
Population Healthy Nuclei (%) (Fibroblast; [4]): 54% and 56%
Population Mitotic Cells (%) (Fibroblast; [4]): 31% and 26%
Population Pyknosed Nuclei (%) (Fibroblast; [4]): 27% and 22%
Total Cell Count (Fibroblast; [4]): 219 and 283
Population Apoptotic (%) (Fibroblast; [5]): 54% and 68%
Population Healthy Nuclei (%) (Fibroblast; [5]): 71% and 72%
Population Mitotic Cells (%) (Fibroblast; [5]): 45% and 31%
Total Cell Count (Fibroblast; [5]): 202 and 207
Population Apoptotic (%) (Fibroblast; [6]): 88% and 77%
Population Healthy Nuclei (%) (Fibroblast; [6]): 63% and 61%
Population Mitotic Cells (%) (Fibroblast; [6]): 11% and 22%
Population Pyknosed Nuclei (%) (Fibroblast; [6]): 22%
Total Cell Count (Fibroblast; [6]): 200 and 244
Population Apoptotic (%) (U2OS; [1]): 50% and 63%
Population Healthy Nuclei (%) (U2OS; [1]): 75% and 84%
Population Hoechst High Intensity Objects (%) (U2OS; [1]): 0%
Population Mitotic Cells (%) (U2OS; [1]): 50% and 36%
Population Apoptotic (%) (U2OS; [2]): 85% and 58%
Population Healthy Nuclei (%) (U2OS; [2]): 80% and 77%
Population Hoechst High Intensity Objects (%) (U2OS; [2]): 2% and 0%
Population Mitotic Cells (%) (U2OS; [2]): 14% and 41%
Population Apoptotic (%) (U2OS; [3]): 62% and 73%
Population Healthy Nuclei (%) (U2OS; [3]): 74% and 90%
Population Hoechst High Intensity Objects (%) (U2OS; [3]): 0%
Population Mitotic Cells (%) (U2OS; [3]): 37% and 26%
Population Apoptotic (%) (U2OS; [4]): 90% and 71%
Population Healthy Nuclei (%) (U2OS; [4]): 68%
Population Hoechst High Intensity Objects (%) (U2OS; [4]): 0%
Population Apoptotic (%) (U2OS; [5]): 83%
Population Healthy Nuclei (%) (U2OS; [5]): 81% and 87%
Population Hoechst High Intensity Objects (%) (U2OS; [5]): 0%
Population Mitotic Cells (%) (U2OS; [5]): 16%
Population Apoptotic (%) (U2OS; [6]): 66% and 89%
Population Healthy Nuclei (%) (U2OS; [6]): 45% and 67%
Population Hoechst High Intensity Objects (%) (U2OS; [6]): 0%

From ChEMBL document CHEMBL5303300, “EUbOPEN Chemogenomics Library - Multiplex” (2023)
